The source made the active and inactive calls. No cut-off for these calls is given here.

This is an account of results in ChEMBL document CHEMBL5154684 (J Med Chem, 2022).

The target of data set [1] is T1, Nuclear factor erythroid 2-related factor 2 (Homo sapiens) (UniProt Q16236).
T1 sequence (whole entry): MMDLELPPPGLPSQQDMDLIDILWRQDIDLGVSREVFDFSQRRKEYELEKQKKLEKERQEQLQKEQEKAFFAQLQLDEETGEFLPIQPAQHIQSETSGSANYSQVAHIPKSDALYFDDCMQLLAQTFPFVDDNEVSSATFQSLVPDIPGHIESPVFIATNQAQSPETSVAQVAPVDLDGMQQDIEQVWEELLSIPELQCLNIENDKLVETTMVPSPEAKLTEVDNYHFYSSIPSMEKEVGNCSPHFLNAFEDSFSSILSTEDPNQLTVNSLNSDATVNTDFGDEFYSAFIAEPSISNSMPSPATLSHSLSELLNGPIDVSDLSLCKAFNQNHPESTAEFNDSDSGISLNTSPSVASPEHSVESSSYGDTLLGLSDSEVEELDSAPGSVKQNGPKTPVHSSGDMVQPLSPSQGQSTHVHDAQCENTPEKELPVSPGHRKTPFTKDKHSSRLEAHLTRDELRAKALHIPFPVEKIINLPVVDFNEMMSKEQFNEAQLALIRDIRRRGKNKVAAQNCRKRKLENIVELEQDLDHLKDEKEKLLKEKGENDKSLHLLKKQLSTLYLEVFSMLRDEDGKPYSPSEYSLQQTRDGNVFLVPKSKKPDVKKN
Kind of data set: Activation of Nrf2 transcriptional activity in HEK293T cells transfected with TK-Renilla reporter vector and cotransfected with ARE-LUC vector measured after 16 hrs by dual-luciferase reporter gene assay. The data set is classed as cell-based. Particulars: filed as activator, dose 6-60 µM, DDE = dose-dependent effect. The method, boiled down:
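HEK293T cells were seeded and cultured 16 h, then co-transfected by calcium phosphate with 3×ARE-LUC and TK-Renilla. […] Lysates were read by dual-luciferase. Triplicates, at least twice. CD is the concentration that doubles luciferase over basal.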
(Reporter assays use an easily measured gene product as a stand-in for the process of interest.)

For the next data set, the species on record is Homo sapiens. Kind of data set: Selectivity ratio of CD for Nrf2 activation in HEK293T cells to IC50 for inhibition of ROCK2 (unknown origin). The data set is classed as cell-based. The essentials:
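Ratio of CD to ROCK2 IC50. CD is the concentration doubling ARE-luciferase over basal in transfected HEK293T cells after 16 h. […] Reactions were stopped with orthophosphoric acid and captured on P81 filters.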

Data set [2] concerns the target T1, Nuclear factor erythroid 2-related factor 2 (Homo sapiens). Kind of data set: Induction of Nrf2 signalling pathway in human lymphoblast assessed as increase in NQO1 mRNA level at 20 uM measured after 24 hrs by RT-qPCR analysis. The data set is classed as cell-based. Particulars: Lymphoblastoid cell, filed as activator. The essentials:
(§1)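 EBV-immortalized lymphoblastoid lines from controls, sALS and SOD1-ALS patients were grown in RPMI-1640 with 10% FBS. They were seeded at 1 × 10^6 cells/mL, serum-starved 12 h, then treated at 20 μM for 24 h. HMOX1 and NQO1 mRNA measured by qRT-PCR, normalized to β-actin mRNA. n = 6–7 controls, 5–6 sALS, 4 SOD1-ALS, ± S.E.M.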
For orientation: Real-time PCR tracks product formation cycle by cycle.

The target is the same in data set [3]. Kind of data set: Activation of Nrf2 transcriptional activity in human SH-SY5Y cells assessed as increase in HMOX1 mRNA expression at 20 uM by RT-qPCR analysis. The data set is classed as cell-based. Particulars: filed as activator, time 4-24 hrs, TDE = time-dependent effect. The method, boiled down: (§2)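 SH-SY5Y cells (DMEM/Ham's F12, 10% FBS) were treated at 20 μM for 4, 8 and 24 h. HMOX1 and NQO1 mRNA measured by qRT-PCR, normalized to β-actin mRNA. Mean of n = 4 ± S.E.M., experiments done twice.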

For data set [4], the target named is T2, Nuclear factor erythroid 2-related factor 2 (Mus musculus) (UniProt Q60795).
T2 sequence (whole entry): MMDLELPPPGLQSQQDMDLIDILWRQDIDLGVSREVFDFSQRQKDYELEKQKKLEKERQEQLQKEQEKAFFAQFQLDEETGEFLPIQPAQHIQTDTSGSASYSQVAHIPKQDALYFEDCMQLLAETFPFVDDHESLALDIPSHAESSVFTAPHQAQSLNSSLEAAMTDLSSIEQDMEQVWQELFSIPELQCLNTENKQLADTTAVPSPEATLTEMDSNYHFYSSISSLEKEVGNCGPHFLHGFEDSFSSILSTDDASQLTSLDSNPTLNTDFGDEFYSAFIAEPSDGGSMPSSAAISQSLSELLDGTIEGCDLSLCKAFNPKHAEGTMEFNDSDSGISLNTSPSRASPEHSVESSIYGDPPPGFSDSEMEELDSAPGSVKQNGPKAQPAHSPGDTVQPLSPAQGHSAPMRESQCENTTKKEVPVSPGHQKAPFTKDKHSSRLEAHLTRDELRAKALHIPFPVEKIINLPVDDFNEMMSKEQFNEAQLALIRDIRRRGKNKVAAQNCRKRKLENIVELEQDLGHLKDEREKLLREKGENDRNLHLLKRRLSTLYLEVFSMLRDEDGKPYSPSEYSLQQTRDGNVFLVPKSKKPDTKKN
Description: Activation of Nrf2 transcriptional activity in KEAP1-/- mouse embryonic fibroblast cells assessed as increase in HMOX1 mRNA levels at 20 uM measured upto 24 hrs by RT-qPCR analysis. The data set is classed as cell-based. Particulars: filed as activator. The essentials:
(§3)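 Keap1+/+ and Keap1–/– MEFs were grown in DMEM with 10% FBS and treated at 20 μM for 4, 8 and 24 h. HMOX1 and NQO1 mRNA measured by qRT-PCR, normalized to β-actin mRNA. n = 4 ± S.E.M., experiments done twice; two-way ANOVA with Bonferroni post hoc.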

The target in data set [5] is T1, Nuclear factor erythroid 2-related factor 2 (Homo sapiens). Description: Activation of Nrf2 transcriptional activity in human SH-SY5Y cells assessed as increase in NQO1 mRNA expression at 20 uM by RT-qPCR analysis. The data set is classed as cell-based. Particulars: filed as activator, time 4-24 hrs, TDE = time-dependent effect. The essentials: as §2
For data set [6], the target named is T2, Nuclear factor erythroid 2-related factor 2 (Mus musculus). Kind of data set: Activation of Nrf2 transcriptional activity in KEAP1+/+ mouse embryonic fibroblast cells assessed as increase in NQO1 mRNA levels at 20 uM by RT-qPCR analysis. The data set is classed as cell-based. Particulars: filed as activator, time 4-24 hrs, TDE = time-dependent effect. The method, boiled down:
as §3

Data set [7] deals with T1, Nuclear factor erythroid 2-related factor 2 (Homo sapiens). Description: Induction of Nrf2 signalling pathway in ALS patient derived human lymphoblasts harboring SOD1 mutation assessed as increase in NQO1 mRNA level at 20 uM measured after 24 hrs by RT-qPCR analysis. Particulars: Lymphoblastoid cell, filed as activator. The data set is classed as cell-based. The essentials:
as §1

For data set [8], the target named is Keap1/Nrf2 (Homo sapiens) (UniProt Q16236+Q14145). Kind of data set: Inhibition of Nrf2 (unknown origin)/KEAP1 (unknown origin) protein-protein interaction by measuring inflection temperature at 100 uM by differential scanning fluorimetry. The data set is classed as protein assay. (In general: In DSF a fluorescence change marks the thermal transition of the protein.)
Keap1/Nrf2 (Homo sapiens), sequence (Q14145 whole entry, looked up, one chain of several): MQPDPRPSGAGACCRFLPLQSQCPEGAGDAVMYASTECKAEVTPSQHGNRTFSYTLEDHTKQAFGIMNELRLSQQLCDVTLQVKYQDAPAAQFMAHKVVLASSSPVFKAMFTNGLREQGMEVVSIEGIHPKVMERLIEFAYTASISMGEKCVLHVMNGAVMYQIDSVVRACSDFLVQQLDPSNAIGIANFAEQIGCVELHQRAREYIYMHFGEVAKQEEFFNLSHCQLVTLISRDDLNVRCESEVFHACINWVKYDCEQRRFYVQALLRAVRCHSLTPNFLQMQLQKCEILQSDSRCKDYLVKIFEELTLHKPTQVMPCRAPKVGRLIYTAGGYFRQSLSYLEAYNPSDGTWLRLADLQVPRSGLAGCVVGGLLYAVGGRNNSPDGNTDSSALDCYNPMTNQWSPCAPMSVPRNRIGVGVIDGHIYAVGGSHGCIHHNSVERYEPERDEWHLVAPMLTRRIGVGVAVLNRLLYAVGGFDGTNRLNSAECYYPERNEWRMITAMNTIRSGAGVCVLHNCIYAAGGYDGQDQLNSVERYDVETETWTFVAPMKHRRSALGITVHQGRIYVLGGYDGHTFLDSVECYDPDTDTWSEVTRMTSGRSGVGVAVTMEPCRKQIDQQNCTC

Data set [9] addresses T1, Nuclear factor erythroid 2-related factor 2 (Homo sapiens). Description: Activation of Nrf2 transcriptional activity in human SH-SY5Y cells assessed as increase in NQO1 protein levels at 20 uM incubated for 24 hrs by immunoblot analysis. The data set is classed as cell-based. The following applies: filed as activator. The method, boiled down:
(§4)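 SH-SY5Y cells exposed to 20 μM for 4, 8 and 24 h. […] Densitometry normalized to β-actin. Duplicate, at least twice; one-way ANOVA with Tukey post-test.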

Data set [10] has the same target. Kind of data set: Induction of Nrf2 signalling pathway in human lymphoblast assessed as increase in HMOX1 protein level at 20 uM measured after 24 hrs by immunoblot analysis. The data set is classed as cell-based. Particulars: Lymphoblastoid cell, filed as activator.
The target is the same in data set [11]. Description: Induction of Nrf2 signalling pathway in ALS patient derived human lymphoblasts harboring SOD1 mutation assessed as increase in HMOX1 mRNA level at 20 uM measured after 24 hrs by RT-qPCR analysis. The data set is classed as cell-based. Particulars: Lymphoblastoid cell, filed as activator. The method, boiled down: as §1
For data set [12] the target is unchanged. Description: Induction of Nrf2 signalling pathway in human lymphoblast assessed as increase in Nrf2 protein level at 20 uM measured after 24 hrs by immunoblot analysis. Particulars: Lymphoblastoid cell, filed as activator. The data set is classed as cell-based.
The target is the same in data set [13]. Description: Induction of Nrf2 signalling pathway in ALS patient derived human lymphoblasts harboring SOD1 mutation assessed as increase in HMOX1 protein level at 20 uM measured after 24 hrs by immunoblot analysis. The data set is classed as cell-based. The following applies: Lymphoblastoid cell, filed as activator.
Data set [14] can be described thus: Stability in pooled human liver microsomes assessed as intrinsic clearance at 8 uM in presence of NADPH measured upto 60 mins by HPLC-MS analysis. The data set is classed as ADME, Microsome. The following applies: 1 h.
Data set [15] addresses T3, Albumin (Homo sapiens, UniProt P02768). Kind of data set: Binding affinity to human serum albumin assessed as Stern-Volmer quenching constant by Stern-Volmer plot analysis. The data set is classed as ADME. Particulars: isolated protein.
Data set [16] has as its target T1, Nuclear factor erythroid 2-related factor 2 (Homo sapiens). Kind of data set: Activation of Nrf2 transcriptional activity in human SH-SY5Y cells assessed as induction of accumulation of Nrf2 in nucleus at 20 uM incubated for 30 to 240 mins by Immunoblotting analysis. The data set is classed as cell-based. Particulars: filed as activator, time 60-240 min, in the assay text read “60 to 240 mins” for “30 to 240 mins”. The essentials: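 SH-SY5Y cells treated at 20 μM for 1, 2 and 4 h. Cytosolic and nuclear fractions were prepared by hypotonic NP-40 lysis followed by a nuclear extraction buffer. […] Duplicate, at least twice.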

For data set [17] the target is unchanged. Kind of data set: Activation of Nrf2 transcriptional activity in human SH-SY5Y cells assessed as increase in HO-1 protein levels at 20 uM incubated for 24 hrs by immunoblot analysis. The data set is classed as cell-based. The following applies: filed as activator. The method, boiled down: as §4
The target is the same in data set [18]. Description: Induction of Nrf2 signalling pathway in ALS patient derived human lymphoblasts harboring SOD1 mutation assessed as increase in NQO1 protein level at 20 uM measured after 24 hrs by immunoblot analysis. The following applies: Lymphoblastoid cell, filed as activator. The data set is classed as cell-based.
Data set [19] has the same target. Description: Induction of Nrf2 signalling pathway in human lymphoblast assessed as increase in HMOX1 mRNA level at 20 uM measured after 24 hrs by RT-qPCR analysis. The data set is classed as cell-based. The following applies: Lymphoblastoid cell, filed as activator. The method, boiled down:
as §1

Data set [20] concerns the target T2, Nuclear factor erythroid 2-related factor 2 (Mus musculus). Description: Activation of Nrf2 transcriptional activity in KEAP1+/+ mouse embryonic fibroblast cells assessed as increase in HMOX1 mRNA levels at 20 uM by RT-qPCR analysis. The data set is classed as cell-based. The following applies: filed as activator, time 4-24 hrs, TDE = time-dependent effect. The essentials: as §3

For data set [21], the target named is T1, Nuclear factor erythroid 2-related factor 2 (Homo sapiens). Description: Induction of Nrf2 signalling pathway in human lymphoblast assessed as increase in NQO1 protein level at 20 uM measured after 24 hrs by immunoblot analysis. The data set is classed as cell-based. Particulars: Lymphoblastoid cell, filed as activator.
For data set [22], the target named is T3, Albumin. Description: Binding affinity to human serum albumin assessed as association constant by Scatchard equation. Particulars: isolated protein. The data set is classed as ADME.
The target of data set [23] is Rho-associated protein kinase 2 (Homo sapiens, UniProt O75116). Kind of data set: Inhibition of ROCK2 (unknown origin) using KEAKEKRQEQIAKRRRLSSLRASTSKSGGSQK-peptide as substrate incubated for 30 mins in presence of [gamma-33P]-ATP.
Rho-associated protein kinase 2, sequence (O75116 whole entry): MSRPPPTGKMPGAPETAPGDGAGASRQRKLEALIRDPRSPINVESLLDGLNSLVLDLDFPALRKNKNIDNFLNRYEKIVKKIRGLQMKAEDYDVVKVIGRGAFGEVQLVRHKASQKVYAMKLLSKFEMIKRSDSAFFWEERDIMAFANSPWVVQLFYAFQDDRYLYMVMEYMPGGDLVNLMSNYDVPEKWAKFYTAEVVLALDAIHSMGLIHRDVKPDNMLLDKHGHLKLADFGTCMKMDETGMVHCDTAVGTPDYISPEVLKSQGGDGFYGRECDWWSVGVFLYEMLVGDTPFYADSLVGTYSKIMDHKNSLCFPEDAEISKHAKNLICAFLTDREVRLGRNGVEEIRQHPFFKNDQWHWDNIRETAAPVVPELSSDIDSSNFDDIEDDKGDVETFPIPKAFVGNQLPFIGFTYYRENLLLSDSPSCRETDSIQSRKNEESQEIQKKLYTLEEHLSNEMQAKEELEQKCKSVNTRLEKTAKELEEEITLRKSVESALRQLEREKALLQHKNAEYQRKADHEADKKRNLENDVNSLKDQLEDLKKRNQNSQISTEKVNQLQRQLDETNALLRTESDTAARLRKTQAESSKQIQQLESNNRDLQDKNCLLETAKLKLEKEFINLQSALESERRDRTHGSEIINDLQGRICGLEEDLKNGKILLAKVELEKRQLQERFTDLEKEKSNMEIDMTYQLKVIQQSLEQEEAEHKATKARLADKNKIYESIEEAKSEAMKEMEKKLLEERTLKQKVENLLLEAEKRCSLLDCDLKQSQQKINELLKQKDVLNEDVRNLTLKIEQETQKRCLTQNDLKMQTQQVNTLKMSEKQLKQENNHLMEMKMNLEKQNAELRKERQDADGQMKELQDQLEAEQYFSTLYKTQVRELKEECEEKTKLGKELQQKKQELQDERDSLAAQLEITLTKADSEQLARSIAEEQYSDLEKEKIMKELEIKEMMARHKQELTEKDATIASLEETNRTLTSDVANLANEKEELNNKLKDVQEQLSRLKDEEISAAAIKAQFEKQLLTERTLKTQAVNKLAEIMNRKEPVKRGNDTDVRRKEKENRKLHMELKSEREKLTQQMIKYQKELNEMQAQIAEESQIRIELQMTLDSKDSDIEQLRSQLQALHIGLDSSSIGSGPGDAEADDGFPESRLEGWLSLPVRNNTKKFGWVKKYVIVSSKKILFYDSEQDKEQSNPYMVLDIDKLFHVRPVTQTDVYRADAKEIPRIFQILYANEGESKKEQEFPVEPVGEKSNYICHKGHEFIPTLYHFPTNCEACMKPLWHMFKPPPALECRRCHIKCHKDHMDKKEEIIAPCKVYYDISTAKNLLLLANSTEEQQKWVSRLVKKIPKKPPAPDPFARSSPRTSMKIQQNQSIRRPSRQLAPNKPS

T3 sequence (P02768 whole entry): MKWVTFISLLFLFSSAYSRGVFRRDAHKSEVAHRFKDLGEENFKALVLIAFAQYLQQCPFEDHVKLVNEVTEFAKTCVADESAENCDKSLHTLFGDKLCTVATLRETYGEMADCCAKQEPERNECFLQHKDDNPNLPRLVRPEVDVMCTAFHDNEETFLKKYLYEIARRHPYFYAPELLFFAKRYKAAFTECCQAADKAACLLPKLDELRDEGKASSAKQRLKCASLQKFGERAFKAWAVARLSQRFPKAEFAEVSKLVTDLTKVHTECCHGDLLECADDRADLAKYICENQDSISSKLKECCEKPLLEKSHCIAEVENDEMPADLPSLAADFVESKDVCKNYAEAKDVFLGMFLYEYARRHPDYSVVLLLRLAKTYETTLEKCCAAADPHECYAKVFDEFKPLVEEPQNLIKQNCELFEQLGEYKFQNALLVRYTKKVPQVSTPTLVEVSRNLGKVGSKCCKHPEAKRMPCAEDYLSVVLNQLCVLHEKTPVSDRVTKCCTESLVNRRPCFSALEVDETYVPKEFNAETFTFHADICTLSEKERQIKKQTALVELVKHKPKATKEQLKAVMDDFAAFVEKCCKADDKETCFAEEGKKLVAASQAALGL

Take `O=C(CCc1ccc(O)c(O)c1)N1CCN(S(=O)(=O)c2cccc3cnccc23)CC1`: the Activity entry in [1] was “Dde”. Also, the Selectivity ratio in the data set filed under Homo sapiens is 46.9.
As to `O=C(CCc1ccc(O)c(O)c1)N1CCCN(S(=O)(=O)c2cccc3cnccc23)CC1`, the result in [2], in data set [4], in [7], in [9], in data set [10] and in data set [11] was Active. The outcome in data set [12], in [13], in data set [16], in data set [17], in [18] and in [19] was Active. Besides, the outcome in [21] was Active. The Activity result in [1] is “Dde”; in data set [3], “Tde”; in data set [5], “Tde”; in data set [6] it was “Tde”; in [20] it was “Tde”. Further, in data set [8], the deltaT was determined as 0.2 °C. Further, the CLint in [14] is 15.3 µL/min/mg. Further, the KSV on Albumin [15] is 1.68 10^5L/mol. On Albumin [22], the ka is on record as 7.94 10^5L/mol. Moreover, the Selectivity ratio in the data set listed under Homo sapiens was found to be 1.4.
As usually defined, the IC50 is the concentration that gives 50% inhibition. Regarding `COc1cc(CCC(=O)N2CCN(S(=O)(=O)c3cccc4cnccc34)CC2)ccc1O`, the IC50 in data set [23] was greater than 10 µM.
On to `O=C(/C=C/c1ccc(O)c(O)c1)N1CCCN(S(=O)(=O)c2cccc3cnccc23)CC1`, for which the Activity result in data set [1] is “Dde”. Moreover, in the data set filed under Homo sapiens, the Selectivity ratio was found to be 5.2.
